Measured values as given in PubChem BioAssay AID485348 (The Scripps Research Institute Molecular Screening Center, 2010).
Active and inactive are the calls of the source.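 Rule for the calls: active = inhibition above 25%, the campaign hit cutoff; inactive = the rest.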

The compounds below were run against Nuclear receptor subfamily 5 group A member 2 (Homo sapiens) (UniProt O00482) (assay: suppression of LRH-1-driven Cyp19-luciferase signal, LRH-1 inverse agonist project, cell-based, luminescence, 3X%INH (AID 485348)). Details: HEK293T LRH-1 Cyp19-luciferase reporter, 20 h, at 5 µM, stronger effect = higher value.
Sequence of Nuclear receptor subfamily 5 group A member 2 (Homo sapiens) (O00482 whole entry, looked up): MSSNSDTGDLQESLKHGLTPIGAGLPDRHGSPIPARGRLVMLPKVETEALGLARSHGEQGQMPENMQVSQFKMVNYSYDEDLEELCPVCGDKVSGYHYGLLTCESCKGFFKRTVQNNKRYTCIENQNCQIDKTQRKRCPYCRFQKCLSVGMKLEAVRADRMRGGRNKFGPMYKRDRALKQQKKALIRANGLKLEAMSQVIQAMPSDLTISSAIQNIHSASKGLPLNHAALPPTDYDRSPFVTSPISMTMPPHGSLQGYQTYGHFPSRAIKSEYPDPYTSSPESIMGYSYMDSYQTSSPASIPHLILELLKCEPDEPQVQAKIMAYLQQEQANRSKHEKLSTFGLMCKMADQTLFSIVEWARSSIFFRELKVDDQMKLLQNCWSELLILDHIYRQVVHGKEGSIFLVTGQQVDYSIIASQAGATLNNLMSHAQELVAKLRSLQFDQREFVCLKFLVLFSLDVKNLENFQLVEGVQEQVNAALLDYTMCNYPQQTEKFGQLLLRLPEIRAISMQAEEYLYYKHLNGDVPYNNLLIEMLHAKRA
Method in brief: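 Material: HEK293T cells cotransfected with full-length LRH-1 (pSport6) and Cyp19-aromatase luciferase reporter / Times: 20 h compound exposure after 4 h rest / Detection: luciferase luminescence / Benchmarks: DMSO vehicle-treated wells as reference / Repeats: triplicate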
`O=c1cc(N2CCN(c3cccc(C(F)(F)F)c3)CC2)[nH]c(=O)n1-c1ccccc1` was tested, and the inhibition was 17.7% (inactive).
An inhibition of 36.7% was found for `C=CCn1c(=O)cc(N2CCN(c3cccc(C(F)(F)F)c3)CC2)[nH]c1=O` in this work.
An inhibition of 33.3% was found for `CC(C)Cn1c(=O)cc(N2CCN(c3cccc(C(F)(F)F)c3)CC2)[nH]c1=O` in this work.
With `CCn1c(=O)cc(N2CCN(c3ccccc3)CC2)[nH]c1=O` the inhibition was 3.7% (inactive).
`CCOC(=O)N1CCN(c2cc(=O)n(C3CCCCC3)c(=O)[nH]2)CC1` was tested, and the inhibition was 16% (inactive).
`O=c1cc(N2CCN(Cc3ccc4c(c3)OCO4)CC2)[nH]c(=O)n1C1CCCCC1` was tested, and the inhibition was 16.7% (inactive).
An inhibition of 32.3% was found for `Cc1ccc(C)n1CCN1CCN(c2cc(=O)n(C3CCCCC3)c(=O)[nH]2)CC1` in this work.
With `O=c1cc(N2CCN(c3ccccc3Cl)CC2)[nH]c(=O)n1C1CCCCC1` the inhibition was 16% (inactive).
An inhibition of 40.7% was found for `Cn1c(=O)cc(N2CCN(c3cccc(Cl)c3)CC2)[nH]c1=O` in this work.
For `COC(=O)C1CCN(c2cc(=O)n(C3CCCCC3)c(=O)[nH]2)CC1`, the inhibition was 18% (inactive).
`CCn1c(=O)cc(N2CCN(C(=O)c3ccco3)CC2)[nH]c1=O` was tested, and the inhibition was 3.3% (inactive).
`N#CCn1c(N2CCN(c3cccc(C(F)(F)F)c3)CC2)cc(=O)n(C2CCCCC2)c1=O` was tested, and the inhibition was 2% (inactive).
In the case of `O=C(c1ccco1)N1CCN(c2cc(=O)n(C3CCCCC3)c(=O)[nH]2)CC1`, the inhibition is reported as 11% (inactive).
In the case of `O=c1cc(N2CCN(c3ncccc3Cl)CC2)[nH]c(=O)n1C1CCCCC1`, the inhibition is reported as 17.7% (inactive).
With `CC1CCN(c2cc(=O)n(Cc3ccc(F)cc3)c(=O)[nH]2)CC1` the inhibition was 5.7% (inactive).
An inhibition of 34.7% was found for `O=c1cc(N2CCN(c3ccnc4cc(Cl)ccc34)CC2)[nH]c(=O)n1C1CCCCC1` in this work.
An inhibition of 39.3% was found for `CCn1c(=O)cc(N2CCN(c3cccc(C(F)(F)F)c3)CC2)[nH]c1=O` in this work.
An inhibition of 29.7% was found for `C=CCn1c(N2CCN(c3cccc(C(F)(F)F)c3)CC2)cc(=O)n(C2CCCCC2)c1=O` in this work.
An inhibition of 45% was found for `CCn1c(=O)cc(N2CCN(c3cccc(Cl)c3)CC2)[nH]c1=O` in this work.
`O=c1cc(N2CCN(c3ccc(F)cc3)CC2)[nH]c(=O)n1C1CCCCC1` was tested, and the inhibition was 1.3% (inactive).
For `O=c1cc(N2CCCCC2)[nH]c(=O)n1C1CCCCC1`, the inhibition was 20.3% (inactive).
An inhibition of 45% was found for `O=c1cc(N2CCN(c3cccc(Cl)n3)CC2)[nH]c(=O)n1C1CCCCC1` in this work.
An inhibition of 42% was found for `O=c1cc(N2CCN(c3cccc(Cl)c3Cl)CC2)[nH]c(=O)n1C1CCCCC1` in this work.
`O=c1cc(N2CCN(c3ccc(C(F)(F)F)cc3)CC2)[nH]c(=O)n1C1CCCCC1` was tested, and the inhibition was 0% (inactive).
An inhibition of 30.3% was found for `O=c1cc(N2CCN(Cc3ccc(Cl)cc3)CC2)[nH]c(=O)n1C1CCCCC1` in this work.
`O=c1cc(N2CCN(c3ccccc3C(F)(F)F)CC2)[nH]c(=O)n1C1CCCCC1` was tested, and the inhibition was 16% (inactive).
`O=c1cc(N2CCN(c3cccc(C(F)(F)F)n3)CC2)[nH]c(=O)n1C1CCCCC1` was tested, and the inhibition was 3.3% (inactive).
With `O=c1cc(N2CCN(c3cccc(Br)c3)CC2)[nH]c(=O)n1C1CCCCC1` the inhibition was 17% (inactive).
In the case of `CCn1c(=O)cc(N2CCN(Cc3ccccc3)CC2)[nH]c1=O`, the inhibition is reported as 9.7% (inactive).
An inhibition of 38.3% was found for `Cc1cc(C)cc(N2CCN(c3cc(=O)n(C4CCCCC4)c(=O)[nH]3)CC2)c1` in this work.
An inhibition of 36.7% was found for `O=c1cc(N2CCN(c3cccc(F)c3)CC2)[nH]c(=O)n1C1CCCCC1` in this work.
For `O=c1cc(N2CCCC2)[nH]c(=O)n1C1CCCCC1`, the inhibition was 8.7% (inactive).
For `O=c1cc(N2CCOCC2)[nH]c(=O)n1C1CCCCC1`, the inhibition was 5.3% (inactive).
An inhibition of 42% was found for `O=c1cc(N2CCN(c3nc(-c4ccccc4)ns3)CC2)[nH]c(=O)n1C1CCCCC1` in this work.
An inhibition of 35.3% was found for `O=c1cc(N2CCN(C3CCCCC3)CC2)[nH]c(=O)n1C1CCCCC1` in this work.
With `O=C(c1ccccc1)N1CCN(c2cc(=O)n(C3CCCCC3)c(=O)[nH]2)CC1` the inhibition was 0.3% (inactive).
`Cn1c(=O)cc(N2CCN(c3ccc(F)cc3)CC2)[nH]c1=O` was tested, and the inhibition was 14% (inactive).
In the case of `O=c1cc(N2CCN(c3nccc4occc34)CC2)[nH]c(=O)n1C1CCCCC1`, the inhibition is reported as 2.7% (inactive).
With `O=c1cc(N2CCN(c3ccc(F)cc3F)CC2)[nH]c(=O)n1C1CCCCC1` the inhibition was 3.3% (inactive).
In the case of `O=c1cc(N2CCc3ccccc32)[nH]c(=O)n1C1CCCCC1`, the inhibition is reported as 14.3% (inactive).
For `O=c1cc(N2CCN(c3cc(C(F)(F)F)ccn3)CC2)[nH]c(=O)n1C1CCCCC1`, the inhibition was 20.3% (inactive).
`COc1ccc(N2CCN(c3cc(=O)n(C4CCCCC4)c(=O)[nH]3)CC2)cc1` was tested, and the inhibition was 1.7% (inactive).
An inhibition of 32% was found for `O=c1cc(N2CCN(c3ccccc3)CC2)[nH]c(=O)n1C1CCCCC1` in this work.
With `O=c1cc(N2CCN(c3ncccc3C(F)(F)F)CC2)[nH]c(=O)n1C1CCCCC1` the inhibition was 11.3% (inactive).
In the case of `O=c1cc(N2CCN(C(c3ccccc3)c3ccccc3)CC2)[nH]c(=O)n1C1CCCCC1`, the inhibition is reported as 4% (inactive).
`O=c1cc(N2CCN(c3cccc(Cl)c3)CC2)[nH]c(=O)[nH]1` was tested, and the inhibition was 0% (inactive).
`O=c1cc(N2CCN(c3cc(Cl)cc(Cl)c3)CC2)[nH]c(=O)n1C1CCCCC1` was tested, and the inhibition was 20% (inactive).
In the case of `O=c1cc(N2CCC(Cc3ccccc3)CC2)[nH]c(=O)n1C1CCCCC1`, the inhibition is reported as 2.3% (inactive).
With `O=c1cc(N2CCN(c3cccc(C(F)(F)F)c3)CC2)[nH]c(=O)n1Cc1ccccc1` the inhibition was 3% (inactive).
For `CCn1c(=O)cc(N2CCN(c3ccc(F)cc3)CC2)[nH]c1=O`, the inhibition was 2.3% (inactive).
With `Cc1ccc(Cl)cc1N1CCN(c2cc(=O)n(C3CCCCC3)c(=O)[nH]2)CC1` the inhibition was 16.3% (inactive).
An inhibition of 36% was found for `O=c1cc(N2CCN(c3ccccn3)CC2)[nH]c(=O)n1C1CCCCC1` in this work.
In the case of `O=c1cc(N2CCN(c3ccccc3)CC2)[nH]c(=O)n1Cc1ccc(F)cc1`, the inhibition is reported as 22.7% (inactive).
An inhibition of 52.3% was found for `O=c1cc(N2CCN(c3cccc(Cl)c3)CC2)[nH]c(=O)n1C1CCCCC1` in this work.
`C=CCN1CCN(c2cc(=O)n(C3CCCCC3)c(=O)[nH]2)CC1` was tested, and the inhibition was -30% (inactive).
With `O=c1cc(N2CCN(CCN3CCOCC3)CC2)[nH]c(=O)n1C1CCCCC1` the inhibition was 13.3% (inactive).
In the case of `O=c1cc(N2CCN(c3cccc(C(F)(F)F)c3)CC2)n(Cc2ccccc2)c(=O)n1C1CCCCC1`, the inhibition is reported as 21.3% (inactive).
For `CC1CCN(c2cc(=O)n(C3CCCCC3)c(=O)[nH]2)CC1`, the inhibition was 10% (inactive).
In the case of `CCN1CCN(c2cc(=O)n(C3CCCCC3)c(=O)[nH]2)CC1`, the inhibition is reported as 5.3% (inactive).
An inhibition of 45.7% was found for `O=c1cc(N2CCN(c3cccc(C(F)(F)F)c3)CC2)[nH]c(=O)n1C1CCCCC1` in this work.
